# Values joined by “and” are separate entries in the source; they are usually repeats but may differ in a detail not shown here. Equal entries are not always repeated.
# Tested on: U2OS
# Test: Multiplex assay against U2OS
# Assay type: toxicity, cell-based
# Details: human
# Outline: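 Four dyes were applied at seeding to live cells: Hoechst33342, BioTracker Green Microtubule Cytoskeleton Dye, MitoTracker Red and Annexin V Alexa Fluor 680. Imaging after compound addition used a CQ1 microscope at 37°C and 5% CO2. CellPathfinder machine-learning gating then sorted cells into Hoechst high-intensity objects or normal cells, normal cells into healthy, pyknosed or fragmented nuclei, and pyknosed cells into mitotic or apoptotic, with tubulin, mitochondrial-mass and membrane-permeability phenotypes given as per cents of healthy-nucleus cells.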
# [1] = 12 h, 1 µM, compound concentration 1 uM, replicate 1
# [2] = 12 h, 1 µM, compound concentration 1 uM, replicate 2
# [3] = 12 h, 10 µM, compound concentration 10 uM, replicate 1
# [4] = 12 h, 10 µM, compound concentration 10 uM, replicate 2
# [5] = 24 h, 1 µM, compound concentration 1 uM, replicate 1
# [6] = 24 h, 1 µM, compound concentration 1 uM, replicate 2
# [7] = 24 h, 10 µM, compound concentration 10 uM, replicate 1
# [8] = 24 h, 10 µM, compound concentration 10 uM, replicate 2
# [9] = 48 h, 1 µM, compound concentration 1 uM, replicate 1
# [10] = 48 h, 1 µM, compound concentration 1 uM, replicate 2
# [11] = 48 h, 10 µM, compound concentration 10 uM, replicate 1
# [12] = 48 h, 10 µM, compound concentration 10 uM, replicate 2
compound,measurement,setting,value
Nc1c(C(=O)NCc2ccc(C(=O)NCCCC3CCCCC3)cc2)cnn1-c1ccccc1 [SR-318],Population Apoptotic (%),[1],42% and 23% and 30%
same,Population Fragmented Nuclei (%),[1],5% and 10% and 6%
same,Population Healthy Nuclei (%),[1],85% and 78% and 81%
same,Population Hoechst High Intensity Objects (%),[1],3%
same,Population Membrane Permeable-Phenotype (%),[1],4% and 3%
same,Population Mitochondria Different-Phenotype (%),[1],9% and 6%
same,Population Mitotic Cells (%),[1],57% and 76% and 69%
same,Population Normal (%),[1],96%
same,Population Pyknosed Nuclei (%),[1],9% and 10% and 12%
same,Population Tubulin-Different-Phenotype (%),[1],52% and 44%
same,Total Cell Count,[1],171 and 322 and 200
same,Population Fragmented Nuclei (%),[2],9% and 3%
same,Population Healthy Nuclei (%),[2],83% and 75% and 91%
same,Population Membrane Permeable-Phenotype (%),[2],6% and 5%
same,Population Mitochondria Different-Phenotype (%),[2],8%
same,Population Mitotic Cells (%),[2],50% and 87% and 100%
same,Population Normal (%),[2],95% and 73%
same,Population Tubulin-Different-Phenotype (%),[2],19% and 25% and 11%
same,Total Cell Count,[2],63 and 91 and 118
same,Population Apoptotic (%),[3],61% and 58% and 42%
same,Population Fragmented Nuclei (%),[3],6% and 14% and 11%
same,Population Healthy Nuclei (%),[3],74% and 65% and 67%
same,Population Hoechst High Intensity Objects (%),[3],2% and 8% and 5%
same,Population Membrane Permeable-Phenotype (%),[3],8% and 5% and 2%
same,Population Mitochondria Different-Phenotype (%),[3],57% and 50% and 60%
same,Population Mitotic Cells (%),[3],38% and 41% and 57%
same,Population Normal (%),[3],97% and 91% and 94%
same,Population Pyknosed Nuclei (%),[3],18% and 20% and 21%
same,Population Tubulin-Different-Phenotype (%),[3],39% and 47% and 40%
same,Total Cell Count,[3],186 and 329 and 402
same,Population Apoptotic (%),[4],45% and 22% and 33%
same,Population Fragmented Nuclei (%),[4],17% and 15% and 12%
same,Population Healthy Nuclei (%),[4],69% and 58% and 72%
same,Population Hoechst High Intensity Objects (%),[4],7% and 1% and 10%
same,Population Membrane Permeable-Phenotype (%),[4],10% and 7% and 3%
same,Population Mitochondria Different-Phenotype (%),[4],55% and 51%
same,Population Mitotic Cells (%),[4],54% and 77% and 66%
same,Population Normal (%),[4],92% and 98% and 89%
same,Population Pyknosed Nuclei (%),[4],13% and 25% and 15%
same,Population Tubulin-Different-Phenotype (%),[4],50% and 56% and 67%
same,Total Cell Count,[4],71 and 90 and 91
same,Population Apoptotic (%),[5],35% and 34% and 21%
same,Population Fragmented Nuclei (%),[5],5% and 8%
same,Population Healthy Nuclei (%),[5],85%
same,Population Hoechst High Intensity Objects (%),[5],0% and 3%
same,Population Membrane Permeable-Phenotype (%),[5],1% and 4% and 2%
same,Population Mitochondria Different-Phenotype (%),[5],5% and 6% and 8%
same,Population Mitotic Cells (%),[5],64% and 65% and 78%
same,Population Normal (%),[5],99% and 96%
same,Population Pyknosed Nuclei (%),[5],9% and 10%
same,Population Tubulin-Different-Phenotype (%),[5],59% and 20% and 47%
same,Total Cell Count,[5],185 and 423 and 237
same,Population Apoptotic (%),[6],25%
same,Population Fragmented Nuclei (%),[6],6% and 3% and 4%
same,Population Healthy Nuclei (%),[6],80% and 84% and 75%
same,Population Membrane Permeable-Phenotype (%),[6],8% and 5%
same,Population Mitochondria Different-Phenotype (%),[6],13% and 12% and 7%
same,Population Mitotic Cells (%),[6],75%
same,Population Normal (%),[6],94% and 97% and 77%
same,Population Pyknosed Nuclei (%),[6],13% and 11% and 19%
same,Population Tubulin-Different-Phenotype (%),[6],22% and 14% and 23%
same,Total Cell Count,[6],67 and 130 and 97
same,Population Apoptotic (%),[7],55% and 58% and 61%
same,Population Fragmented Nuclei (%),[7],12% and 5%
same,Population Healthy Nuclei (%),[7],67% and 74% and 61%
same,Population Hoechst High Intensity Objects (%),[7],8% and 4%
same,Population Membrane Permeable-Phenotype (%),[7],4% and 2% and 0%
same,Population Mitochondria Different-Phenotype (%),[7],55% and 53% and 63%
same,Population Mitotic Cells (%),[7],44% and 41% and 38%
same,Population Normal (%),[7],91% and 95%
same,Population Pyknosed Nuclei (%),[7],19%
same,Population Tubulin-Different-Phenotype (%),[7],36% and 24%
same,Total Cell Count,[7],409 and 192 and 426
same,Population Apoptotic (%),[8],28% and 44% and 46%
same,Population Fragmented Nuclei (%),[8],13% and 17% and 14%
same,Population Healthy Nuclei (%),[8],65% and 62% and 66%
same,Population Hoechst High Intensity Objects (%),[8],1% and 7%
same,Population Membrane Permeable-Phenotype (%),[8],9% and 7% and 3%
same,Population Mitochondria Different-Phenotype (%),[8],58% and 57% and 66%
same,Population Mitotic Cells (%),[8],71% and 55% and 53%
same,Population Normal (%),[8],98% and 92%
same,Population Pyknosed Nuclei (%),[8],21% and 20% and 18%
same,Population Tubulin-Different-Phenotype (%),[8],41% and 30% and 61%
same,Total Cell Count,[8],104 and 67 and 97
same,Population Apoptotic (%),[9],44% and 47% and 55%
same,Population Fragmented Nuclei (%),[9],3% and 8%
same,Population Healthy Nuclei (%),[9],87% and 83%
same,Population Hoechst High Intensity Objects (%),[9],0% and 2%
same,Population Membrane Permeable-Phenotype (%),[9],2% and 1%
same,Population Mitochondria Different-Phenotype (%),[9],5% and 8% and 7%
same,Population Mitotic Cells (%),[9],55% and 52% and 44%
same,Population Normal (%),[9],99% and 97%
same,Population Pyknosed Nuclei (%),[9],8% and 9% and 7%
same,Population Tubulin-Different-Phenotype (%),[9],69% and 56% and 24%
same,Total Cell Count,[9],247 and 369 and 658
same,Population Apoptotic (%),[10],28% and 40% and 26%
same,Population Fragmented Nuclei (%),[10],7% and 5% and 2%
same,Population Healthy Nuclei (%),[10],86% and 84%
same,Population Membrane Permeable-Phenotype (%),[10],10% and 9% and 3%
same,Population Mitochondria Different-Phenotype (%),[10],14% and 9%
same,Population Mitotic Cells (%),[10],71% and 60% and 73%
same,Population Normal (%),[10],95% and 98% and 83%
same,Population Pyknosed Nuclei (%),[10],5% and 6% and 13%
same,Population Tubulin-Different-Phenotype (%),[10],28% and 20% and 25%
same,Total Cell Count,[10],93 and 175 and 144
same,Population Apoptotic (%),[11],70% and 73% and 60%
same,Population Fragmented Nuclei (%),[11],7%
same,Population Healthy Nuclei (%),[11],76% and 61%
same,Population Hoechst High Intensity Objects (%),[11],2% and 4%
same,Population Membrane Permeable-Phenotype (%),[11],2% and 0%
same,Population Mitochondria Different-Phenotype (%),[11],35% and 32% and 47%
same,Population Mitotic Cells (%),[11],29% and 26% and 40%
same,Population Normal (%),[11],97% and 95%
same,Population Pyknosed Nuclei (%),[11],16% and 23% and 22%
same,Population Tubulin-Different-Phenotype (%),[11],17% and 9% and 25%
same,Total Cell Count,[11],234 and 596 and 634
same,Population Apoptotic (%),[12],35% and 38% and 33%
same,Population Fragmented Nuclei (%),[12],15% and 14% and 12%
same,Population Healthy Nuclei (%),[12],68% and 60%
same,Population Hoechst High Intensity Objects (%),[12],7% and 3%
same,Population Membrane Permeable-Phenotype (%),[12],6% and 18% and 17%
same,Population Mitochondria Different-Phenotype (%),[12],52% and 40% and 44%
same,Population Mitotic Cells (%),[12],64% and 61% and 66%
same,Population Normal (%),[12],92% and 96%
same,Population Pyknosed Nuclei (%),[12],15% and 17% and 28%
same,Population Tubulin-Different-Phenotype (%),[12],32% and 26% and 31%
same,Total Cell Count,[12],113 and 78 and 158
CC(C)C(=O)Nc1n[nH]c2cc(-c3cccc(NS(=O)(=O)C4CC4)c3)ccc12,Population Apoptotic (%),[1],33% and 20%
same,Population Fragmented Nuclei (%),[1],8% and 3%
same,Population Healthy Nuclei (%),[1],88% and 86%
same,Population Membrane Permeable-Phenotype (%),[1],18% and 12%
same,Population Mitochondria Different-Phenotype (%),[1],22% and 20%
same,Population Mitotic Cells (%),[1],66% and 80%
same,Population Normal (%),[1],98% and 95%
same,Population Pyknosed Nuclei (%),[1],3% and 9%
same,Population Tubulin-Different-Phenotype (%),[1],21% and 32%
same,Total Cell Count,[1],108 and 215
same,Population Apoptotic (%),[2],25% and 16%
same,Population Fragmented Nuclei (%),[2],11%
same,Population Healthy Nuclei (%),[2],82% and 92%
same,Population Hoechst High Intensity Objects (%),[2],12% and 6%
same,Population Membrane Permeable-Phenotype (%),[2],21% and 10%
same,Population Mitochondria Different-Phenotype (%),[2],42% and 28%
same,Population Mitotic Cells (%),[2],75% and 83%
same,Population Normal (%),[2],87% and 94%
same,Population Pyknosed Nuclei (%),[2],5% and 4%
same,Population Tubulin-Different-Phenotype (%),[2],26% and 18%
same,Total Cell Count,[2],122 and 78
same,Population Apoptotic (%),[5],27% and 25%
same,Population Fragmented Nuclei (%),[5],5% and 2%
same,Population Healthy Nuclei (%),[5],90% and 89%
same,Population Hoechst High Intensity Objects (%),[5],2% and 3%
same,Population Membrane Permeable-Phenotype (%),[5],12% and 10%
same,Population Mitochondria Different-Phenotype (%),[5],17% and 24%
same,Population Mitotic Cells (%),[5],72% and 75%
same,Population Normal (%),[5],97% and 96%
same,Population Pyknosed Nuclei (%),[5],4% and 8%
same,Population Tubulin-Different-Phenotype (%),[5],23% and 38%
same,Total Cell Count,[5],152 and 246
same,Population Apoptotic (%),[6],18% and 21%
same,Population Fragmented Nuclei (%),[6],4% and 3%
same,Population Healthy Nuclei (%),[6],82% and 88%
same,Population Hoechst High Intensity Objects (%),[6],8% and 4%
same,Population Mitochondria Different-Phenotype (%),[6],41% and 31%
same,Population Mitotic Cells (%),[6],81% and 78%
same,Population Normal (%),[6],91% and 95%
same,Population Pyknosed Nuclei (%),[6],12% and 7%
same,Population Tubulin-Different-Phenotype (%),[6],35%
same,Total Cell Count,[6],144 and 96

# Source: ChEMBL document CHEMBL4689842, “EUbOPEN Chemogenomics Library wave 1” (2021)
